B1: Osa-1-4 twister ribozyme (parent)
chain: CCGCCUAACACUGCCAAUGCCGGUCCCAAGCCCGGAUAAAAGUGGAGGGGGCGG

Variants of: B1
Assay: self-cleavage, relative activity (ratio to wild type); higher = more cleavage; co-transcriptional
How it was run: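 The 48 positions downstream of the cleavage site in a 54-nucleotide Oryza sativa twister ribozyme template were synthesised at 97 % wild-type base and 1 % of each other base. The template was transcribed in vitro at 37 °C for 2 h, with self-cleavage allowed during transcription. Reads with or without upstream sequence after deep sequencing marked cleavage status, and relative activity is fraction cleaved normalised to wild type.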

Q: With C20G G22A as the variant, how does the self-cleavage read?
A: 0.08

Q: Which self-cleavage does the source give for C20G G22C here?
A: 0.05

Q: Which self-cleavage does the source give for C20G G22U here?
A: 0.09

Q: With C20A U12G as the variant, how does the self-cleavage read?
A: 0.71

Q: For C20A U12C, which self-cleavage is on record?
A: 0.57

Q: With C20A U12A as the variant, how does the self-cleavage read?
A: 0.82

Q: For C20A G47U, which self-cleavage is on record?
A: 0.32

Q: With C20A G47A as the variant, how does the self-cleavage read?
A: 0.36

Q: Which self-cleavage does the source give for C20A G47C here?
A: 0.13

Q: For C20A G35U, which self-cleavage is on record?
A: 0.94

Q: For C20A G35A, which self-cleavage is on record?
A: 0.88

Q: For C20A G35C, which self-cleavage is on record?
A: 0.9

Q: For C20G G42C, which self-cleavage is on record?
A: 0.04

Q: For C20G G42U, which self-cleavage is on record?
A: 0.02

Q: Which self-cleavage does the source give for C20G G42A here?
A: 0.07

Q: With C20A G51U as the variant, how does the self-cleavage read?
A: 0.66

Q: Which self-cleavage does the source give for C20A G51C here?
A: 0.28

Q: Which self-cleavage does the source give for C20A G51A here?
A: 0.78

Q: With C20G G49C as the variant, how does the self-cleavage read?
A: 0.03

Q: Which self-cleavage does the source give for C20G G49U here?
A: 0.04

Q: With C20G G49A as the variant, how does the self-cleavage read?
A: 0.05

Q: With C20A G53A as the variant, how does the self-cleavage read?
A: 0.67

Q: Which self-cleavage does the source give for C20A G53C here?
A: 0.1

Q: For C20A G53U, which self-cleavage is on record?
A: 0.42

Q: For C20A C27U, which self-cleavage is on record?
A: 0.31

Q: Which self-cleavage does the source give for C20A C27A here?
A: 0.34

Q: Which self-cleavage does the source give for C20A C27G here?
A: 0.09

Q: For C20G G30C, which self-cleavage is on record?
A: 0.03

Q: Which self-cleavage does the source give for C20G G30A here?
A: 0.03

Q: With C20G G30U as the variant, how does the self-cleavage read?
A: 0.02

Q: Which self-cleavage does the source give for C20A U18C here?
A: 0.83

Q: With C20A U18G as the variant, how does the self-cleavage read?
A: 0.67

Q: Which self-cleavage does the source give for C20A U18A here?
A: 0.6

Q: For C20A C32G, which self-cleavage is on record?
A: 0.05

Q: For C20A C32U, which self-cleavage is on record?
A: 0.08

Q: With C20A C32A as the variant, how does the self-cleavage read?
A: 0.07

Q: With C20A G13U as the variant, how does the self-cleavage read?
A: 0.02

Q: For C20A G13A, which self-cleavage is on record?
A: 0.13

Q: Which self-cleavage does the source give for C20A G13C here?
A: 0.01

Q: For C20G G13C, which self-cleavage is on record?
A: 0.02

Q: Which self-cleavage does the source give for C20G G13A here?
A: 0.03

Q: With C20G G13U as the variant, how does the self-cleavage read?
A: 0.01

Q: With C20G C9A as the variant, how does the self-cleavage read?
A: 0.05

Q: For C20G C9G, which self-cleavage is on record?
A: 0.1

Q: For C20G C9U, which self-cleavage is on record?
A: 0.05

Q: For C20A G50C, which self-cleavage is on record?
A: 0.78

Q: With C20A G50A as the variant, how does the self-cleavage read?
A: 0.8

Q: With C20A G50U as the variant, how does the self-cleavage read?
A: 0.82

Q: Which self-cleavage does the source give for C20A C52G here?
A: 0.79

Q: With C20A C52U as the variant, how does the self-cleavage read?
A: 0.82

Q: For C20A C52A, which self-cleavage is on record?
A: 0.8

Q: For C20A C26U, which self-cleavage is on record?
A: 0.87

Q: With C20A C26G as the variant, how does the self-cleavage read?
A: 0.08

Q: For C20A C26A, which self-cleavage is on record?
A: 0.08

Q: With C20G G44A as the variant, how does the self-cleavage read?
A: 0.08

Q: For C20G G44U, which self-cleavage is on record?
A: 0.07

Q: For C20G G44C, which self-cleavage is on record?
A: 0.06

Q: Which self-cleavage does the source give for C20A G45A here?
A: 0.45

Q: Which self-cleavage does the source give for C20A G45C here?
A: 0.05

Q: With C20A G45U as the variant, how does the self-cleavage read?
A: 0.13

Q: With C20G G53C as the variant, how does the self-cleavage read?
A: 0.03

Q: With C20G G53A as the variant, how does the self-cleavage read?
A: 0.06

Q: With C20G G53U as the variant, how does the self-cleavage read?
A: 0.04

Q: Which self-cleavage does the source give for C20G here?
A: 0.2

Q: For C20G G19C, which self-cleavage is on record?
A: 0.17

Q: For C20G G19A, which self-cleavage is on record?
A: 0.41

Q: For C20G G19U, which self-cleavage is on record?
A: 0.37

Q: For C20G G54U, which self-cleavage is on record?
A: 0.12

Q: With C20G G54A as the variant, how does the self-cleavage read?
A: 0.06

Q: With C20G G54C as the variant, how does the self-cleavage read?
A: 0.07

Q: Which self-cleavage does the source give for C20A G44C here?
A: 0.76

Q: For C20A G44A, which self-cleavage is on record?
A: 0.75

Q: For C20A G44U, which self-cleavage is on record?
A: 0.78

Q: Which self-cleavage does the source give for C20A U37C here?
A: 0.88

Q: With C20A U37A as the variant, how does the self-cleavage read?
A: 0.83

Q: For C20A U37G, which self-cleavage is on record?
A: 0.89

Q: With C20G C26U as the variant, how does the self-cleavage read?
A: 0.2

Q: With C20G C26G as the variant, how does the self-cleavage read?
A: 0.1

Q: With C20G C26A as the variant, how does the self-cleavage read?
A: 0.03

Q: Which self-cleavage does the source give for C20A G42U here?
A: 0.07

Q: Which self-cleavage does the source give for C20A G42C here?
A: 0.17

Q: With C20A G42A as the variant, how does the self-cleavage read?
A: 0.59

Q: For C20G G23C, which self-cleavage is on record?
A: 0.04
